Experimental data of several laboratories.
Compare with care: the assays were run in different laboratories.
Cell line: MIA PaCa-2
Observed: cell growth or viability

CC1=CC(=O)C(C(C)C)=CC1=O — IC50 (SRB; 48 h): 33.2 µM
CNC(=O)c1ccccc1Nc1cc(Nc2ccc(N3CCOCC3)cc2OC)ncc1C(F)(F)F — IC50 (MTT; 48 h): 1.77 µM
O=C1C(Cl)=C(NCCCN2CCCCC2)C(=O)c2ccccc21 — IC50 (MTT): 4.75 µM
CCCOc1ccc2[nH]cc(C(=O)C(C#N)=Cc3cn(CC)c4ccccc34)c2c1 — IC50 (MTT; 48 h): 5.3 µM
N#CSCc1cc(=O)oc2cc(O)ccc12 — GI50 (SRB): 5.3 µM
O=C1C(Cl)=C(NCCN2CCOCC2)C(=O)c2ccccc21 — IC50 (MTT): 19.7 µM
COc1ccc2c(C(=O)C(C#N)=Cc3cn(C)c4ccccc34)c[nH]c2c1 — IC50 (MTT; 48 h): > 40 µM
CC(=O)N1CCC(Nc2cc(C(=O)NC[C@H](O)CN3CCc4ccccc4C3)ncn2)CC1 — IC50 (CCK-8; 72 h): > 100 µM
CCOc1ccc2[nH]cc(C(=O)C(C#N)=Cc3cn(C)c4ccccc34)c2c1 — IC50 (MTT; 48 h): 1.35 µM
Cc1sc2c(c1C)C(c1ccc(Cl)cc1)=N[C@@H](CC(=O)NCCCCNC(=O)COc1cccc3c1C(=O)N(C1CCC(=O)NC1=O)C3=O)c1nnc(C)n1-2 (some centres unmarked) — IC50 (CCK-8; 72 h): > 10 µM
Cc1cc(=O)oc2cc(OCCCCSC#N)ccc12 — GI50 (SRB): 6.3 µM
